Publication PMC3334872 (Chemistry & biology, 2012)

B1: 6xHis-Ad5E1A_(CR1-3) (residues 36–189) (domain or fragment)
chain: SHFEPPTLHELYDLDVTAPEDPNEEAVSQIFPDSVMLAVQEGIDLLTFPPAPGSPEPPHLSRQPEQPEQRALGPVSMPNLVPEVIDLTCHEAGFPPSDDEDEEGEEFVLDYVEHPGHGCRSCHYHRRNTGDPDIMCSLCYMRTCGMFVYSPVSE
B2: 6xHis-HPV1AE7_(CR2-3) (residues 16–93) (domain or fragment)
chain: EPSVLDLDLYCYEEVPPDDIEEELVSPQQPYAVVASCAYCEKLVRLTVLADHSAIRQLEELLLRSLNIVCPLCTLQRQ

Experiments:
SiHa cells = assay: Flow cytometry, DNA content by propidium iodide staining; assay type: cell-based, human; settings: 2 µM, 48 hours
In short: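 Cells seeded at 1×105 per 60 mm dish; next day test compound or DMSO added for 48 hr. Cells trypsinized, PBS-washed, fixed in 80% ethanol, pelleted 500g 5 min, stained with PI (100 µL 2mg/ml PI plus 10 µg RNase A in 10 mL PBS). DNA content analysed by flow cytometry; apoptotic fraction taken from area under the corresponding histogram region.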

[1] = biological target: E7 LxCxE peptide LxCxE peptide (Human papillomavirus type 16) (UniProt P03129); settings: cited from earlier work
[2] = biological target: T1, GST-pRbABC (residues 376–928) (UniProt P06400 376-928); assay: ELISA
T1 sequence (looked up): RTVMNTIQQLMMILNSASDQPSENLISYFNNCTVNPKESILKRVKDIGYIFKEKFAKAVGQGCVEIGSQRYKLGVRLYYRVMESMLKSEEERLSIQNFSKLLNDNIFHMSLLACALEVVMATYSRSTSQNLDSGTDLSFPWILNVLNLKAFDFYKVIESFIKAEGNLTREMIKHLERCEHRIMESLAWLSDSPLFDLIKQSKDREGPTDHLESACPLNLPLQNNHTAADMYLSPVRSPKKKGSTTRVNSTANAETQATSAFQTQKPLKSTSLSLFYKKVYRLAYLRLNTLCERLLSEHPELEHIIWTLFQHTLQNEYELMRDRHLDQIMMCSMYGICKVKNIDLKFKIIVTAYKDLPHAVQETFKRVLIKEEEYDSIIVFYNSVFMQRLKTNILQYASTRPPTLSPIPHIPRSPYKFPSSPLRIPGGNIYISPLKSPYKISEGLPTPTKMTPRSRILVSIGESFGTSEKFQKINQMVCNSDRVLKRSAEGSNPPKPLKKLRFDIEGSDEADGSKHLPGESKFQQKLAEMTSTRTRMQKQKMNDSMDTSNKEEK

Sequence of E7 LxCxE peptide LxCxE peptide (Human papillomavirus type 16) (P03129 whole entry, looked up, the tested form may be a part): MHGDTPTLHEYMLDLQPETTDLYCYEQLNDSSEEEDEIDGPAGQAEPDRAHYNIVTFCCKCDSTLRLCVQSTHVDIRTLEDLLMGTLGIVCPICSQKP

Molecule | binding result [2] | other results
CN[C@@H]1C[C@H]2O[C@@](C)([C@@H]1OC)n1c3ccccc3c3c4c(c5c6ccccc6n2c5c31)C(=O)NC4 [staurosporine, Staurosporine] |  | apoptotic cells (SiHa cells): 34.3%
pRb (from UniProt P06400) |  | Kd [1]: 110 nM
B1 | binds | 
B2 | binds | 
